Results reported in paper PMC3766433 (Journal of neurochemistry, 2013).

Experiments:
Format in all cases: binding
Munc13-1 C1 (WT) [1] = biological target: Munc13-1 C1 (WT) (Rattus norvegicus, UniProt Q62768, E582L); experiment: intrinsic fluorescence quenching, logistic fit
Method in brief: (§1)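 GST-fused Munc13-1 C1 domain (wild type or Glu-582 mutant) was expressed in E. coli BL21 DE3 gold, affinity-purified and thrombin-cleaved. Protein was held at 1 μM in 50 mM Tris, 100 mM NaCl, pH 7.4. Alcohols were added neat or from a 0.25 M DMSO stock, at 1–250, 1–150 or 1–5 mM depending on the alcohol. After 15 min incubation, samples were excited at 280 nm. Emission at 348–350 nm was buffer-corrected and fitted to a logistic equation; runs were done in triplicate.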

Munc13-1 C1 (WT) [2] = biological target: T1, Munc13-1 C1 (WT) (Rattus norvegicus, UniProt Q62768); experiment: intrinsic fluorescence quenching, logistic fit
Method in brief: as §1

Munc13-1 C1 (WT) [3] = biological target: Munc13-1 C1 (WT) (Rattus norvegicus, UniProt Q62768, E582A); experiment: intrinsic fluorescence quenching, logistic fit
Method in brief: as §1

Munc13-1 C1 (WT) [4] = biological target: Munc13-1 C1 (WT) (Rattus norvegicus, UniProt Q62768, E582H); experiment: intrinsic fluorescence quenching, logistic fit
Method in brief: as §1

Munc13-1 C1 (WT) [5] = biological target: T1, Munc13-1 C1 (WT); experiment: photolabeling, LC-MS/MS; details: covalent (photoaffinity), site Glu-582

| EC50 (Munc13-1 C1 (WT) [1]) [mM] | EC50 (Munc13-1 C1 (WT) [2]) [mM] | EC50 (Munc13-1 C1 (WT) [3]) [mM] | EC50 (Munc13-1 C1 (WT) [4]) [mM] | SMILES | photolabeling, LC-MS/MS; fluorescence quenching (Munc13-1 C1 (WT) [5]) |
| --- | --- | --- | --- | --- | --- |
| 70.5 ± 1.8 | 25.8 ± 1.1 | 59.9 ± 0.9 | 75.3 ± 1.9 | CCCCO [Butanol] | – |
| – | 51.7 ± 2.8 | – | – | CCO [Ethanol] | – |
| 3.3 ± 0.06 | 0.7 ± 0.03 | 2.6 ± 0.2 | 1.1 ± 0.07 | CCCCCCCCO [Octanol] | – |
| – | – | – | – | CC1(CCO)N=N1 [3-azibutanol] | 3-azibutanol labeled the Munc13-1 C1 at the Glu-582 site |
